IC50, Drug metabolism and Drug uptake data for four compounds are collected here from ChEMBL document CHEMBL4715895, “Synthesis of erythro- B13 enantiomers and stereospecific action of full set of B13-isomers in MCF7 breast carcinoma cells: Cellular metabolism and effects on sphingolipids” (Bioorg Med Chem, 2021).

The subject of data set [1] is MCF7. Put plainly: Antiproliferative activity against human MCF7 cells assessed as growth inhibition after 24 hrs by MTT assay. It is filed as functional, cell-based. The conditions noted are these: MCF7, 24 h. In a few lines:
(§1)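 MCF7 (RPMI 1640 with 10% FBS, 2mM L-glutamine, 37°C, 5% CO2) harvested in exponential growth, then exposed to each B13 stereoisomer for the stated time. Viable cells were quantified by MTT and expressed as % of untreated control (means ± st dev, 5 replicates). IC50 values were derived per time point.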

Data set [2] is described as follows: Drug metabolism in human MCF7 cells assessed as ceramidase mediated C24:1 metabolite formation after 24 hrs by UHPLC-MS/MS analysis. It is filed as ADME, cell-based. The conditions noted are these: mcf7, 24 h. The gist of the method: (§2)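 Cells were treated with 10uM of each isomer for 24h, then pellets were collected and lipids extracted. C16 and C24:1 analogs were quantified by UHPLC-MS/MS as pmol/nmol lipid phosphate, referenced against standards. Values are means ± st dev of triplicates from 3 separate experiments.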

A short description of data set [3]: Drug metabolism in human MCF7 cells assessed as ceramidase mediated C16 metabolite formation after 24 hrs by UHPLC-MS/MS analysis. In kind it is ADME, cell-based. To be noted: mcf7, 24 h. The gist of the method: as §2
For data set [4], the system named is MCF7. Put plainly: Antiproliferative activity against human MCF7 cells assessed as growth inhibition after 48 hrs by MTT assay. It is filed as functional, cell-based. The conditions noted are these: MCF7, 48 h. In general terms: Formazan colour is commonly taken as a measure of viable cells.
Data set [5] can be described thus: Drug uptake in human MCF7 cells at 1 to 10 uM after 1 hr by HPLC-MS/MS analysis. It is filed as ADME, cell-based. To be noted: mcf7, 1 h, dose 1-10 µM. The gist of the method:
(§3)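 MCF7 cells received 1, 5 or 10uM of each isomer for 1h or 24h as stated. Intracellular isomer levels were quantified by UHPLC-MS/MS of lipid extracts from cell pellets. Data are means ± st dev of triplicates.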

A short description of data set [6]: Drug metabolism in human MCF7 cells assessed as reduction in endogenous sphingosine level at 1 to 10 uM after 24 hrs by UHPLC-MS/MS analysis. In kind it is ADME, cell-based. To be noted: mcf7, 24 h, dose 1-10 µM. The gist of the method:
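Isomers were applied at 1, 5 and 10uM for 24h. Endogenous Sph was measured in extracted pellet lipids by UHPLC-MS/MS (pmol/nmol lipid phosphate); the Cer/Sph ratio was also calculated. Values are triplicate means ± st dev versus control.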

Data set [7] can be described thus: Drug uptake in human MCF7 cells at 1 to 10 uM after 24 hrs by HPLC-MS/MS analysis. In kind it is ADME, cell-based. To be noted: mcf7, 24 h, dose 1-10 µM. The gist of the method:
as §3

The test system of data set [8] is MCF7. The experiment in a line: Antiproliferative activity against human MCF7 cells assessed as growth inhibition after 72 hrs by MTT assay. To be noted: MCF7, 72 h. In kind it is functional, cell-based. The gist of the method: as §1
Data set [9] is described as follows: Drug metabolism in human MCF7 cells assessed as ceramidase-mediated C16 metabolite formation at 1 to 10 uM after 24 hrs by UHPLC-MS/MS analysis. In kind it is ADME, cell-based. The conditions noted are these: mcf7, 24 h, dose 1-10 µM.
A short description of data set [10]: Drug metabolism in human MCF7 cells assessed as increase in C14-ceramide metabolite formation at 10 uM after 1 hr by UHPLC-MS/MS analysis. In kind it is ADME, cell-based. To be noted: mcf7, 1 h. In a few lines:
(§4)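 After 1h of exposure to 10uM of each isomer, MCF7 pellets were extracted. Endogenous Cn-Cer and Cn-dhCer species were quantified by UHPLC-MS/MS as pmol/nmol lipid phosphate. Results are triplicate means ± st dev versus control.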

Data set [11] in a line: Drug metabolism in human MCF7 cells assessed as reduction in elevation of C26-ceramide metabolite formation at 10 uM after 1 hr by UHPLC-MS/MS analysis. In kind it is ADME, cell-based. The conditions noted are these: mcf7, 1 h. In a few lines: as §4
Data set [12] in a line: Drug metabolism in human MCF7 cells assessed as increase in C16-ceramide metabolite formation at 10 uM after 1 hr by UHPLC-MS/MS analysis. It is filed as ADME, cell-based. To be noted: mcf7, 1 h. In a few lines: as §4
Data set [13] in a line: Drug metabolism in human MCF7 cells assessed as increase in C24:1-dihydroceramide elevation at 10 uM after 1 hr by UHPLC-MS/MS analysis. The conditions noted are these: mcf7, 1 h. It is filed as ADME, cell-based. The gist of the method:
as §4

A short description of data set [14]: Drugmetabolism in human MCF7 cells assessed as formation of phosphorylated free sphingoid base at 1 to 10 uM after 24 hrs by UHPLC-MS/MS analysis. It is filed as ADME, cell-based. To be noted: mcf7, 24 h, dose 1-10 µM.
Data set [15] can be described thus: Drug metabolism in human MCF7 cells assessed as increase in C26-dihydroceramide elevation at 10 uM after 1 hr by UHPLC-MS/MS analysis. The conditions noted are these: mcf7, 1 h. In kind it is ADME, cell-based. In a few lines:
as §4

Data set [16] can be described thus: Drug metabolism in human MCF7 cells assessed as increase in C26:1-dihydroceramide elevation at 10 uM after 1 hr by UHPLC-MS/MS analysis. It is filed as ADME, cell-based. To be noted: mcf7, 1 h. The gist of the method:
as §4

Data set [17] is described as follows: Drug metabolism in human MCF7 cells assessed as elevation of =<C18-ceramide metabolite at 10 uM after 24 hr by UHPLC-MS/MS analysis. It is filed as ADME, cell-based. The conditions noted are these: mcf7, 24 h. In a few lines: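 Each isomer was given at 10uM to MCF7 cells for 24h. Lipid extracts of the cell pellets were profiled by UHPLC-MS/MS for Cn-Cer species, normalized to lipid phosphate (pmol/nmol). Data are means ± st dev of triplicates, compared with vehicle control (p<0.05).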

The nature of data set [18]: Drug metabolism in human MCF7 cells assessed as increase in C24-dihydroceramide elevation at 10 uM after 1 hr by UHPLC-MS/MS analysis. In kind it is ADME, cell-based. To be noted: mcf7, 1 h. The gist of the method:
as §4

As a reminder, the IC50 is the concentration needed to halve the response being measured. As to `CCCCCCCCCCCCCC(=O)N[C@@H](CO)[C@@H](O)c1ccc([N+](=O)[O-])cc1`, the results for the IC50 in data set [1], in data set [4] and in data set [8] were 54.1 µM, 43.6 µM and 46.6 µM, respectively. Besides, the Drug metabolism result in data set [2], in data set [3], in [6] and in [9] was “Metabolite_Detected” each time. The Drug uptake result in [5] and in data set [7] was “Active” throughout.

Regarding `CCCCCCCCCCCCCC(=O)N[C@H](CO)[C@H](O)c1ccc([N+](=O)[O-])cc1`, the Drug metabolism entry in data set [10], in data set [11], in [2], in data set [3], in [6] and in [9] was “Metabolite_Detected” throughout. Also, the Drug metabolism entry in [12] is recorded as “Metabolite_Detected”. Further, the 50% inhibitory concentration (IC50) in data set [1] was 42.3 µM; in [4], 35.6 µM; in [8] it was 37 µM. For the same compound, the Drug uptake entry in data set [5] and in data set [7] was “Active” throughout.

For `CCCCCCCCCCCCCC(=O)N[C@@H](CO)[C@H](O)c1ccc([N+](=O)[O-])cc1`, the Drug metabolism entry in data set [13], in data set [14], in [15], in data set [2], in data set [16] and in [17] was “Metabolite_Detected” in each case. In addition, the Drug metabolism result in data set [3], in data set [9] and in data set [18] was “Metabolite_Detected” in each case. Also, the concentration for half-maximal inhibition (IC50) was 10.2 µM in data set [1], 8.08 µM in data set [4] and 9.39 µM in data set [8]. For the same compound, the Drug uptake result is on record as “Active” in [5] and “Not Active” in data set [7].

With `CCCCCCCCCCCCCC(=O)N[C@H](CO)[C@@H](O)c1ccc([N+](=O)[O-])cc1`, the IC50 in [1] amounted to 18 µM; in [4], 13.1 µM; in data set [8], 13.5 µM. Moreover, the Drug metabolism entry in data set [2], in data set [3], in [6] and in [9] was “Metabolite_Detected” each time. Besides, the Drug uptake result in data set [5] and in data set [7] was “Active” each time.
